Compound activity (PubChem)
CHO parental Ca: counter-screen: ATP calcium response change in parental CHO cells. parental CHO-K1, ATP-induced calcium, Fluo-8 fluorescence. 0.63% of 330,000 active. inhibition, % at 5.6 µM. AID 463079;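 active = inhibition above that plate's mean sample inhibition plus 3 SD, cut at about 26% in these data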;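 note: 0% = ATP-challenged DMSO wells and 100% = DMSO wells without ATP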
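Material: Parental CHO cells | Reagent: ATP | Compound dosing: Single nominal dose of 5.6 µM per compound | Detection: Intracellular calcium via Fluo-8 no-wash fluorescent dye | Read-out: % inhibition of ATP-induced calcium mobilization | Benchmarks: Low control ATP plus DMSO, high control DMSO only | Replicates: Singlicate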
OX1R antag-1: blocks the human orexin 1 receptor; O43613; CHO/OX1R cells, Fluo-8 calcium fluorescence, orexin A; inhibition, % at 5 µM; 0.43% of 330,000 active; AID 434989;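 active = inhibition above its plate's threshold, mean inhibition of all tested compounds on the plate plus 3 SD, cut at about 37% in these data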;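 note: 0% = orexin A challenge wells and 100% = SB-334867-A antagonist wells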
TAAR1 antag: human TAAR1 antagonism; CHO RD-HGA16 TAAR1, Fluo-8 calcium fluorescence, antagonist; inhibition, % at 3 µM; 1.5% of 360,000 active; AID 624466;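 active = inhibition above a per-plate cutoff, the mean inhibition of test compounds on that plate plus 3 SD, cut at about 49% in these data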;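 note: 0% = DMSO plus EC80 beta-PEA response and 100% = DMSO alone without agonist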
Target sequence (Q96RJ0 whole entry, looked up): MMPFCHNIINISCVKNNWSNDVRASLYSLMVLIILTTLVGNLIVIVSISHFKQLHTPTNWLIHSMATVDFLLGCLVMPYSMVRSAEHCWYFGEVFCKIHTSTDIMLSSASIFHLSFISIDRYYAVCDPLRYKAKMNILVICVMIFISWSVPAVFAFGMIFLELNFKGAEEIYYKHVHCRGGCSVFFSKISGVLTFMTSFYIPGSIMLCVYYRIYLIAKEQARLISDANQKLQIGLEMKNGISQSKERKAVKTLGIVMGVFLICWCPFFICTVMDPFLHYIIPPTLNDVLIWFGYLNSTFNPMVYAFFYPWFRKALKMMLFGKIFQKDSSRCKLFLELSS
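Test system: RD-HGA16 CHO cells with stable hTAAR1 and Gα16 / Probe or stimulus: EC80 β-phenethylamine stimulus / Times: seeding 17-24 h prior, 75-min 37 °C, 30-min RT dye loading / Detection: Fluo-8 calcium-sensitive fluorescence / Read-out basis: % inhibition scaled between DMSO and EC80 PEA controls / Repeats: singlicate, one well per test compound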
GPR7 antag: antagonists of human GPR7 (neuropeptides B/W receptor 1); P48145; GPR7-expressing cells, fluorescence antagonist assay; inhibition, % at 4.4 µM; 1.1% of 290,000 active; AID 1861; in the data active = inhibition above about 16%, passing the limit was not always enough;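 note: cells stimulated with the agonist NPW; 0% = agonist with vehicle and 100% = vehicle without agonist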
Target sequence (P48145 whole entry, looked up): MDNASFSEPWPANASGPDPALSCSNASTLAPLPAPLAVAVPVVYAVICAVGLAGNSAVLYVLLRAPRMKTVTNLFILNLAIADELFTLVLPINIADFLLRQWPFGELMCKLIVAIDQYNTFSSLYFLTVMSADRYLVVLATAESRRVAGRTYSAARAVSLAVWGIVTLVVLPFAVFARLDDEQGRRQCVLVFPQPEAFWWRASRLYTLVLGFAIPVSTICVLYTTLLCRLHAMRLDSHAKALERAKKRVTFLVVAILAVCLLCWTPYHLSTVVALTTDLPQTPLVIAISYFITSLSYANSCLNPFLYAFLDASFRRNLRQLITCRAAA
TAAR1 ag: agonists of human TAAR1. Q96RJ0. activation, % at 3 µM. CHO RD-HGA16 TAAR1, Fluo-8 calcium fluorescence; vehicle wells 0%, saturating PEA agonist 100%. 0.99% of 360,000 active;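 active = activation above the mean activation of all test compounds in the run plus 3 SD, cut at about 38% in these data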
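Repeats: no replicates (n 1) | Material: CHO-derived RD-HGA16 cells with stable Gα16 and human TAAR1 | Technique: Kinetic Fluo-8 calcium fluorescence | Schedule: 17-24 h seeding, 75 min 37 °C dye, 30 min RT | Evaluation: % activation from peak over basal fluorescence ratio, DMSO-to-PEA scaled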
OX1R antag-2: OX1R (human) antagonism; 1.8% of 330,000 active; OX1R-expressing cells, FRET antagonist read-out; AID 485270; inhibition, % at 6.6 µM; O43613; in the data active = inhibition mostly above about 38%, no sharp cut-off; inactive = mostly below about 40%;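 note: 0% = agonist challenge alone and 100% = reference antagonist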
OX1R HTRF conf: OX1R (human) antagonism, HTRF confirmed; inhibition, % at 6.6 µM; OX1R-expressing cells, HTRF antagonist assay; 49% of 1,800 active; shares compounds with OX1R antag-2; AID 492964; in the data active = inhibition above about 55%;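 note: CHO cells expressing OX1R stimulated with orexin A at about EC80; 0% = agonist challenge alone and 100% = reference antagonist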
CHO-K1 HTRF cnt: counter-screen for OX1R antagonists: effect in parental CHO-K1 cells; shares compounds with OX1R antag-2; HTRF counterscreen; inhibition, % at 6.6 µM; 48% of 1,800 active; in the data active = inhibition above about 17%;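 note: 0% = agonist challenge with vehicle and 100% = vehicle alone without agonist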
* hit, by the source's call; nt = no result given. Rows were chosen to be rich in hits. Some 4.6% of all compounds tested hit in one or more screens of this group.

SMILES	CHO parental Ca	OX1R antag-1	TAAR1 antag	GPR7 antag	TAAR1 ag	OX1R antag-2	OX1R HTRF conf	CHO-K1 HTRF cnt
COc1ccc(-c2cc(C(=O)OCC(=O)NC3CC3)c3ccccc3n2)cc1	-12	-12	-11	nt	19	15	nt	nt
COc1cccc(/C=C2/SC(=O)N(C)C2=O)c1OCc1ccc(C(=O)O)cc1	-11	-6	-8	-16	5	102*	32	35*
COc1ccc(S(=O)(=O)Nc2ccc3c(c2)C(=O)N([C@H](C)CO)C[C@H](C)[C@H](CN(C)C(=O)Nc2ccc(F)cc2)OCCCC[C@@H](C)O3)cc1	nt	nt	-1	nt	2	nt	nt	nt
CC[n+]1c(/C=C/c2ccc(N(C)C)cc2)ccc2ccccc21	33	20	1	7	-1	94*	82*	103*
CC(=O)Nc1ccc(S(=O)(=O)/N=C2\C(=O)c3ccccc3C([O-])=C2n2cc[n+](-c3ccccn3)c2)cc1	-4	-10	-10	-11	-1	144*	35	38*
Cc1ccc(C(=O)NCC(=O)OCC(=O)c2ccc3c(c2)NC(=O)CO3)cc1C	-3	7	-5	-8	2	26	nt	nt
COC(=O)C1=C(C)N(C)C(=NCc2ccccc2C(F)(F)F)NC1CCc1ccccc1 (configuration not stated)	nt	nt	0	nt	4	nt	nt	nt
COc1ccc([C@H]2C[C@H](O)[C@@H](n3cc(-c4ccc(F)cc4)nn3)CN2Cc2cccs2)cc1	nt	nt	-13	nt	4	nt	nt	nt
CNS(=O)(=O)c1cc2c3c(cccc3c1)C(=O)NC2=O	-4	-2	-6	-6	2	130*	51	78*
CCc1noc(C)c1C(=O)N(CC)CC(=O)NCc1ccc(Cl)cc1	-13	-97	14	nt	3	1	nt	nt
NS(=O)(=O)c1ccc(Nc2ccc([N+](=O)[O-])c3nonc23)cc1	4	-2	-13	8	2	132*	50	63*
COC(=O)c1sc(NC(=O)c2c(C)noc2C)nc1C	-1	-11	-9	-8	0	28	nt	nt
COc1ccc(C2CC(=O)C(c3ccc(C(N)=O)cc3)=CN2Cc2ccccc2)cc1 (configuration not stated)	nt	nt	-4	nt	1	nt	nt	nt
CN(C)CCCNc1ccc(-c2nn(C)c(=O)c3ccccc23)cc1[N+](=O)[O-]	-9	-12	13	-5	1	118*	31	40*
Cc1nc2ccc(NC(=O)c3ccc(Cl)c(NC(=O)c4cccs4)c3)cc2s1	-12	-16	10	1	11	81*	38	8
CCCS(=O)(=O)NC(=O)C1(C)CCN(C(=O)Cc2ccc(F)cc2)C1 (configuration not stated)	nt	nt	-17	nt	1	nt	nt	nt
O=C(NC1CCCCC1)c1cccnc1C(=O)O	2	-12	-3	-2	5	16	nt	nt
Cc1ccc(Nc2nc3nonc3[nH]c2=O)cc1C	16	17	21	12	4	78*	33	7
Cn1nc(C(=O)OCC(=O)c2ccccc2)c2ccccc2c1=O	-25	-17	20	nt	5	4	nt	nt
COc1ccccc1NC(=O)Nc1nc(CC(=O)NC2CCCC2)cs1	-11	-28	-6	nt	7	17	nt	nt
CN(C)CCN1CCN(C2CN(Cc3cn(Cc4ccccc4C(F)(F)F)nn3)S(=O)(=O)C2)CC1 (configuration not stated)	nt	nt	-9	nt	1	nt	nt	nt
Cc1nnc(N/N=C/c2cc(C)n(-c3ccc(F)cc3)c2C)n1N	-10	-8	-10	8	-1	92*	17	12
NS(=O)(=O)c1ccc(O)c(NC(=O)c2ccc([N+](=O)[O-])cc2)c1	-2	-12	-17	-6	3	92*	41	47*
Cc1cc(/C=N/Nc2ccc([N+](=O)[O-])cn2)c(C)n1-c1ccccc1	-7	2	40	4	-4	27	nt	nt
CC(=O)c1ccc(Nc2ccc([N+](=O)[O-])c3nonc23)cc1	20	0	-2	-9	10	78*	41	39*
SMILES	CHO parental Ca	OX1R antag-1	TAAR1 antag	GPR7 antag	TAAR1 ag	OX1R antag-2	OX1R HTRF conf	CHO-K1 HTRF cnt
COC(=O)[C@]12C[C@H](CC(=O)NCCC(C)C)C(=O)N(Cc3ccccc3)C1=C[C@H](C(C)(C)C)O[C@@H]2C	nt	nt	-21	nt	-2	nt	nt	nt
CCOC(=O)CC1(CC)Oc2ccccc2N1S(=O)(=O)c1ccc(C)cc1 (configuration not stated)	nt	nt	14	nt	5	nt	nt	nt
O=C1N=C(N2CCCC2)S/C1=C\c1ccccc1	-13	-15	9	-1	1	147*	58*	27*
CC(=NNc1cc(C)c2ccccc2n1)c1ccccn1	nt	nt	38	nt	15	nt	nt	nt
CC(C)CC(N)c1csc(Nc2ccc(C(=O)N(C)Cc3ccccc3)cn2)n1 (configuration not stated)	nt	nt	2	nt	13	nt	nt	nt
O=C(Nc1ccccc1)C1CCCCN1S(=O)(=O)c1ccccc1 (configuration not stated)	-8	11	-17	-5	-1	80*	60*	2
CCC(=O)Nc1ccc(C(=O)NNC(=O)c2ccc([N+](=O)[O-])cc2)cc1	1	-9	3	0	0	158*	39	34*
CCn1c(C)[n+](CCOC(C)=O)c2cc(Cl)c(Cl)cc21	4	-9	-5	-5	0	88*	24	5
Cc1ccc(-c2cc(C(=O)Nc3cc(C(=O)O)ccc3C)c3ccccc3n2)cc1	-7	-13	16	-10	11	19	nt	nt
CCCCOCCOC(=O)C1OC1(C)c1ccccc1 (configuration not stated)	nt	nt	-11	nt	1	nt	nt	nt
CC(C)(C)C(=O)c1c(N)[nH]c(C(=O)c2ccccc2)c1-c1ccccc1	nt	nt	-8	nt	9	nt	nt	nt
CCOC(=O)C1CCN(C(=O)C2CCN(C(=O)c3ccc([N+](=O)[O-])cc3)CC2)CC1	-7	-9	nt	15	nt	81*	34	26*
Cc1c(NC(=O)C(C)OC(=O)c2ccc([N+](=O)[O-])s2)c(=O)n(-c2ccccc2)n1C (configuration not stated)	3	-11	-2	-9	3	118*	71*	81*
COc1ccccc1C#Cc1ccc2c(=O)c3ccccc3n(C)c2c1	-20	-38	19	-3	10	29	nt	nt
CC1=CC(=NOC(=O)/C=C/c2ccccc2)C=C(C)C1=O	-9	3	-7	-17	15	82*	29	3
COc1ccc(C(=O)Nc2nc(-c3cccs3)cs2)cc1	-15	-7	7	-1	5	90*	65*	20*
CCCCCC(=O)OCc1ccc(C2=CC(=O)CC(C)(C)C2=O)cc1	nt	nt	22	nt	2	nt	nt	nt
COc1cc2c(cc1OC)CN(C(=O)CN1C(=O)c3ccc([N+](=O)[O-])cc3C1=O)CC2	-29	-34	2	nt	1	98*	45	37*
